Published values from different studies.
JAK3: Tyrosine-protein kinase JAK3 (JAK3, Homo sapiens, UniProt P52333)
JAK3 JH1: Tyrosine-protein kinase JAK3, JH1 (JAK3, Homo sapiens, UniProt P52333)

SMILES | target | read-out | action | method | concentration | endpoint | value
CCN(CC)CCNC(=O)c1c(C)[nH]c(/C=C2\C(=O)Nc3ccc(F)cc32)c1C | JAK3 | enzyme activity | inhibitor |  | 0.3 µM | inhibition | 7%
CCS(=O)(=O)c1cc2cc(C[C@](O)(CC(C)(C)c3ccc(F)cc3C(N)=O)C(F)(F)F)[nH]c2cn1 | JAK3 JH1 | cell-free assay |  | competition with immobilised ligand | 1 µM | remaining binding | 72%
O=C1NC(=O)c2cc(Nc3ccc(F)cc3)c(Nc3ccc(F)cc3)cc21 | JAK3 | cell-free assay |  |  | 0.5 µM | remaining signal | 93.9%
O=C(Nc1cnn(-c2csc(C(=O)NC3COC3)c2)c1)Nc1c(F)cccc1Cl | JAK3 | enzyme activity | inhibitor |  | 5 µM | remaining activity | 98.7%
CC(C)(O)[C@H]1CC[C@H](Nc2ccc3ncc(-c4cccc(C(F)(F)F)c4)n3n2)CC1 | JAK3 | enzyme activity | inhibitor |  | 1 µM | remaining activity | 84.8%
CCCS(=O)(=O)Nc1ccc(F)c(C(=O)c2c[nH]c3ncc(-c4ccc(Cl)cc4)cc23)c1F | JAK3 | enzyme activity | inhibitor |  | 1 µM | inhibition | < 10%
C[C@@H]1CCN(c2nccc(-c3cnn4ncccc34)n2)C1 | JAK3 JH1 | cell-free assay |  |  | 1 µM | remaining signal | 80%
N#CCCc1ccc2c(c1)-c1[nH]c3ccc([N+](=O)[O-])cc3c1CC(=O)N2 | JAK3 | cell-free assay |  |  | 0.5 µM | remaining signal | 101%
c1cnn2ncc(-c3ccnc(N4CCC45COC5)n3)c2c1 | JAK3 JH1 | cell-free assay |  |  | 1 µM | remaining signal | 68%
COc1cc(/C=C/C(=O)CC(=O)/C=C/c2ccc(O)c(OC)c2)ccc1O | JAK3 | enzyme activity | inhibitor |  | 1 µM | activity vs control | 104%
CCN(CC)c1ccc(C2=NNC(=O)CC2C)cc1[N+](=O)[O-] (centres unmarked) | JAK3 | enzyme activity | inhibitor |  | 10 µM | remaining activity | 134%
CS(=O)(=O)Nc1cccc(-c2csc(NC(=O)CSc3nc4nccnc4c(=O)n3CCc3ccccc3)n2)c1 | JAK3 | enzyme activity | inhibitor |  | 10 µM | inhibition | 1%
COc1ccc2c(c1)O[C@H](c1ccc(OC)c(OC)c1)C[C@@H]2NC(=O)C1(c2ccc3c(c2)OC(F)(F)O3)CC1 | JAK3 JH1 | cell-free assay |  | competition with immobilised ligand | 1 µM | remaining binding | 100%
COc1cc2ncnc(Nc3ccc(Oc4ccccc4)cc3C)c2cc1OC | JAK3 | enzyme activity | inhibitor |  | 1 µM | inhibition | -6%
COc1cc2ncnc(Nc3ccc(F)c(Cl)c3)c2cc1OCCCN1CCOCC1 | JAK3 | cell-free assay |  |  | 0.5 µM | remaining signal | 96.6%
Cc1cc(NC(=O)c2cccc3cc(-c4cccc5[nH]nc(N)c45)ccc23)ccc1F | JAK3 | enzyme activity | inhibitor |  | 0.1 µM | activity vs control | 94%
CC1=C(C#N)[C@@H](c2ccc3[nH]nc(C)c3c2)C(C#N)=C(c2ccc(Cl)cc2)N1 | JAK3 JH1 | cell-free assay |  | competition with immobilised ligand | 1 µM | remaining binding | 100%
COc1cc2nccc(Oc3ccc(NC(=O)c4c5n(n(-c6ccc(F)cc6)c4=O)CCCC5)cc3)c2cc1OC | JAK3 | enzyme activity | inhibitor |  | 0.1 µM | inhibition | -18%
Cc1cnc(NC2CCOCC2)nc1-n1cnc(C(=O)NC(CN)c2cc(F)cc(Cl)c2)c1 (centres unmarked) | JAK3 | enzyme activity | inhibitor | radiometric | 1 µM | remaining activity | 118%
CNCc1ccccc1-c1csc([C@H](C)Nc2nc(C)nc3cc(OC)c(OC)cc23)c1 | JAK3 JH1 | cell-free assay |  | competition with immobilised ligand | 1 µM | remaining binding | 99%
CC(C)(C)c1nc2c(s1)c1nc(N)ncc1c1ccc(NS(=O)(=O)c3c(F)cccc3F)c(F)c12 | JAK3 | enzyme activity | inhibitor | radiometric | 1 µM | remaining activity | 100%
Cn1nc(C(=O)NCc2ccc(C(=O)O)cc2)cc1-c1ccc2[nH]ccc2c1 | JAK3 JH1 | cell-free assay |  | competition with immobilised ligand | 0.1 µM | remaining binding | 65%
Cc1ccc(Nc2nccc(N(C)c3ccc4c(C)n(C)nc4c3)n2)cc1S(N)(=O)=O | JAK3 | enzyme activity | inhibitor |  | 10 µM | inhibition | 77%
COc1cccc(CNC(=O)c2nc3scc(COCc4ccc(C(=O)O)cc4)c3c(=O)[nH]2)c1 | JAK3 JH1 | cell-free assay |  | competition with immobilised ligand | 1 µM | remaining binding | 78.4%
CCOc1cc(-c2nncn2C)ccc1Nc1ncc2cc(C)nc(NCC(C)(C)C)c2n1 | JAK3 | enzyme activity | inhibitor | FRET | 1 µM | inhibition | < 15%
CN(C)CC#Cc1ccc(OCCCc2sc(N3CCc4cccc(C(=O)Nc5nc6ccccc6s5)c4C3)nc2C(=O)O)c(F)c1 | JAK3 JH1 | cell-free assay |  | competition with immobilised ligand | 1 µM | remaining binding | 58%
CSc1nc(C)c(-c2ccnc(Nc3ccc(N4CCOCC4)cc3)c2)[nH]1 | JAK3 | enzyme activity | inhibitor |  | 10 µM | inhibition | 65.5%
CCCOc1ccc(OC)c(F)c1C(=O)c1ccc(C(=O)N[C@@H]2CNC[C@H]2NC(=O)c2ccc3[nH]ncc3c2)cc1 | JAK3 | enzyme activity | inhibitor |  | 10 µM | remaining activity | 19%
CCOC(=O)c1cc2cc(-c3cc(C(=O)NCc4ccc(C(=O)O)cc4)nn3C)ccc2[nH]1 | JAK3 JH1 | cell-free assay |  | competition with immobilised ligand | 0.1 µM | remaining binding | 82%
